Experimental data collected from several papers.
Target: Activated CDC42 kinase 1 (TNK2, Homo sapiens, UniProt Q07912)

Compound	read-out	mode	method	concentration	endpoint	result
O=c1[nH]c2ccccc2n1C1CCN(Cc2ccc(-c3[nH]c4cc5ncnc5cc4nc3-c3ccccc3)cc2)CC1	cell-free assay	–	–	0.5 µM	remaining signal	92.3%
COc1cc(Cl)c(C(=O)N[C@@H](CN[C@H]2CC[C@@H](N)CC2)Cc2ccc(C#N)cc2)cc1-c1ccc(CN[C@H](C)c2ccc(C)cc2)o1	enzyme activity	inhibitor	–	1 µM	remaining activity	107%
Cn1cc(-c2cccc(N3CCc4c(sc5c4CC(C)(C)C5)C3=O)c2CO)cc(Nc2ccncn2)c1=O	enzyme activity	inhibitor	–	1 µM	inhibition	0%
COc1ncccc1-c1cnn2ccc(N3CCN(C(=O)OC(C)C)CC3)nc12	binding	–	competition with immobilised ligand	1 µM	remaining binding	94%
CC(C)(C)c1cc(C=C(C#N)C#N)cc(Br)c1O	enzyme activity	inhibitor	–	0.5 µM	remaining activity	93.1%
Nc1ncc(-c2nc(N3CCOCC3)nc(N3CCOCC3)n2)c(C(F)F)n1	binding	–	competition with immobilised ligand	10 µM	remaining binding	85%
Cn1cncc1[C@](O)(COc1ccc(C#N)cc1-c1ccc(OC(F)(F)F)cc1)c1ccc(C#N)cc1	cell-free assay	–	competition with immobilised ligand	1 µM	remaining binding	100%
Cn1cc(-c2cc(F)cc(N3CCn4c(cc5c4CCCC5)C3=O)c2CO)cc(Nc2ccc(N3CCN(C4COC4)CC3)cn2)c1=O	enzyme activity	inhibitor	–	0.1 µM	inhibition	1%
COc1cc(Nc2ncc(F)c(Nc3ccc4c(n3)NC(=O)C(C)(C)O4)n2)cc(OC)c1OC	binding	–	–	10 µM	inhibition	99%
